PP5 primary: PP5 phosphatase inhibitors, primary screen, biochemical, fluorescence | Serine/threonine-protein phosphatase 5 (Homo sapiens), P53041 | purified PP5c, OMFP substrate fluorescence | inhibition, % at 6.7 µM | actives 0.18% (n = 320,000);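 active means inhibition above the campaign's mean inhibition across all tested compounds plus 3 SD, cut at about 9.5% in these data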;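 further: 0% = DMSO only and 100% = 100 µM cantharidin control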
Target sequence (P53041 whole entry, looked up): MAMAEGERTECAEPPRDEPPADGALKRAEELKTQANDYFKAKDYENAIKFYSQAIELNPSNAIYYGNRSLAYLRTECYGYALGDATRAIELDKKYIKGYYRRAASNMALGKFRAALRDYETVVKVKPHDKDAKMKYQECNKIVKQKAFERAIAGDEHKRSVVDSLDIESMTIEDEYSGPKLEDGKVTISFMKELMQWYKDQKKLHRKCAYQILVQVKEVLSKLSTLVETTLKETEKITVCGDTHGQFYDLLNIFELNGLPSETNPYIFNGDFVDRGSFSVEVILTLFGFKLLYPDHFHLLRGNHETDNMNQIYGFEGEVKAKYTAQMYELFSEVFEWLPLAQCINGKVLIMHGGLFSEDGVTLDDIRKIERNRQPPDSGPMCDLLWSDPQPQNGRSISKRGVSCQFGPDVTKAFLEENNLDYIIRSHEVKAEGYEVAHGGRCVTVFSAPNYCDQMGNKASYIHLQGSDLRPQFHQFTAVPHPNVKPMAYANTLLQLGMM
PP1 inh: PP1-alpha phosphatase inhibitors, primary screen, counter-screen for PP5 inhibitor project, biochemical, fluorescence, OMFP substrate, single point. purified PP1alpha. inhibition, % at 6.7 µM. actives 0.9% (n = 320,000). AID 2235, 2010;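 active means inhibition above the mean inhibition of all tested compounds plus 3 SD, computed separately for each screening campaign, cut at about 15% in these data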
proCasp3 act: activators of human procaspase-3 D3A mutant, primary screen, biochemical, absorbance, PC-3 D3A mutant, single concentration. activation, % at 8.5 µM. actives 0.11% (n = 330,000). Caspase-3 (Homo sapiens), P42574. AID 463141, 2010. recombinant procaspase-3 D3A, Ac-DEVD-pNA absorbance 405 nm;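 active means activation above the mean of all tested compounds plus 3 SD, cut at about 21% in these data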;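 further: 0% = DMSO alone and 100% = DMSO wells spiked with extra 5 µM PC-3 D3A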
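Test system: Procaspase-3 D3A mutant; medium: Zinc-free HEPES/NaCl buffer with 0.01% Triton X-100 at pH 7.4; reagent: DEVD-pNA substrate; doses: one concentration, 8.5 µM nominal, 0.8% DMSO; times: 1 h preincubation plus 2 h reaction at 25 °C; signal: Epi-absorbance at 405 nm of released p-nitroaniline, 0 and 120 min; replicates: singlicate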
procasp7 counter: procaspase-7 activators, primary screen, counter-screen for procaspase-3 activator project, biochemical, absorbance, HTS, human; Caspase-7 (Homo sapiens), P55210; recombinant procaspase-7, Ac-DEVD-pNA absorbance 405 nm; D23A/D198A/D206A triple mutant, cannot self-cleave; scale: DMSO 0, 5 µM enzyme 100; activation, % at 8.5 µM; actives 0.093% (n = 330,000); AID 463210, 2010;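 active means percent activation above the screen-wide mean plus 3 SD, cut at about 25% in these data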
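Test system: Procaspase-7 triple mutant (PC-7 D3A). Also added: Ac-DEVD-pNA substrate, 400 µM as added. Schedule: 1 h enzyme–compound preincubation and 2 h substrate reaction, both 25 °C. Signal: p-Nitroaniline absorbance at 405 nm, read at 0 and 120 min. Control set: low DMSO alone, high DMSO plus 5 µM PC-7.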
* marks the source's active call; other numbers are inactive results; . = no result shown; ! = not active in a repeat. Shown are actives, neighbours in structure and some others; about 1.2% of the full set was active somewhere.

SMILES | PP5 primary | PP1 inh | proCasp3 act | procasp7 counter
C#C[C@]1(O)CC[C@H]2[C@@H]3[C@H](C)CC4=C(CCC(=O)C4)[C@H]3CC[C@@]21C | 1 | -2 | -2 | -12
CCOCCn1c(C)c(C(=O)OCC)c2cc(O)c3ccccc3c21 | 3 | -1 | 5 | 5
CCOc1cc(/C=C2\C(=O)N(c3cccc(C(=O)O)c3)N=C2C(F)(F)F)ccc1OCC(=O)Nc1ccccc1OC | -1 | 17* | -1 | 3
CC(=O)OC[C@]12CC[C@H]3[C@@](C)(CC[C@H]4C(C)(C)CCC[C@]34C)[C@@H]1C[C@H](C1=CC(=O)O[C@@H]1OC(C)=O)O2 | . | . | -10 | -19
NC(N)=N/N=C/c1ccccc1 | 0 | -1 | 0 | 9
COc1ccccc1N1CCN(Cc2ccc(O)c3ncccc23)CC1 | 2 | 15* | 3 | 4
O=C1NC(=Nc2ccc(O)cc2)S/C1=C\C=C\c1ccco1 | 0 | 16* | -11 | -19
O=c1cc(C(F)(F)F)nc(SC/C=C/c2ccccc2)[nH]1 | 0 | 4 | 4 | -1
Cc1ccn2c(NC3CCCCC3)c(-c3cccc(-c4cccc(Cl)c4)c3)nc2c1 | 3 | 17* | -4 | -1
COC(=O)c1ccccc1NC(=O)c1ccc(COc2ccccc2)o1 | 0 | 2 | 0 | 12
Cc1ccc(OCCCN2C(=O)C(=O)c3cc(C)ccc32)cc1 | 3 | 17* | 4 | 0
CC(C)(C)c1ccc(OCCC(=O)NNC(=O)c2ccncc2)cc1 | 2 | 0 | 6 | -6
CCS(=O)(=O)c1ccc(OC)c(N=Nc2ccc(O)c3ncccc23)c1 | 2 | 15* | 0 | 12
COc1ccc(NC(=O)COC(=O)CCCc2c[nH]c3ccccc23)cc1 | 7 | -6 | 6 | -1
COc1cc(Cl)c(C)cc1NC(=O)CN1C(=O)C2CC=CCC2C1=O (stereo unspecified) | . | . | 5 | 1
O=C(CCc1ccccc1)NC1(Cc2ccccc2)CCN(CCCc2ccccc2)C1=O (stereo unspecified) | 1 | 0 | 7 | 2
Cc1onc(-c2ccccc2Cl)c1C(=O)N1CCC(Cc2ccccc2)CC1 | 3 | 4 | -6 | 4
CCOc1cccc(C(=O)N2CCCCC2c2cccnc2)c1 (stereo unspecified) | 1 | 16* | 7 | 12
COc1cccc(/C=N/Nc2nc(Nc3ccc([N+](=O)[O-])cc3)nc(N3CCCC3)n2)c1O | 5 | 16* | -4 | 3
COc1ccc(C(=O)NC(C(=O)NCC2(N3CCCCC3)CCCCC2)C(C)C)cc1 (stereo unspecified) | -2 | -3 | -6 | 1
O=C(CN1CCN(c2nc(-c3ccc(Cl)cc3)cs2)CC1)NCc1ccco1 | 6 | 16* | -8 | -4
CN(C)CCCn1c2c(c(SCC(=O)Nc3cccc4ccccc34)nc1=O)CCCC2 | 0 | -3 | -4 | 9
Cc1nc2c(C(=O)NCCc3ccccc3Cl)c[nH]n2c(=O)c1Cl | 3 | 17* | 1 | -2
O=[N+]([O-])c1ccc(N2CCN(S(=O)(=O)c3ccccc3)CC2)cc1NCc1cccnc1 | 4 | 10 | 10 | 6
COc1ccc(-c2cc(C)no2)cc1S(=O)(=O)NCC(C)c1ccccc1 (stereo unspecified) | 3 | -1 | 9 | -3
SMILES | PP5 primary | PP1 inh | proCasp3 act | procasp7 counter
COC(=O)C1=C(CN2CCc3ccccc32)NC(=O)NC1c1cc(C)ccc1C (stereo unspecified) | 1 | 15* | -3 | -9
CCS(=O)(=O)C1=NN2C(=N)/C(=C\c3ccc(OCCOc4cccc(OC)c4)c(OC)c3)C(=O)N=C2S1 | 3 | 16* | 8 | -5
Cc1cccc2c(C(=O)N3CCN(c4ccccn4)CC3)cc(-c3cccc(Br)c3)nc12 | 1 | 15* | -4 | 4
CC(C)(C)c1ccc(Cn2nnc3c(=O)[nH]c(C4CCCN(C(=O)c5cccs5)C4)nc32)cc1 (stereo unspecified) | 3 | 16* | -4 | -1
NNC(=O)c1cc2c(N3CCC(Cc4ccccc4)CC3)ncnc2s1 | 0 | 16* | 0 | -4
CC(C)c1ccc(S(=O)(=O)/N=C2/C=C(Sc3ncn[nH]3)C(=O)c3ccccc32)cc1 | 11* | 4 | -22 | -38
CCCN(CC(=O)Nc1ccccc1C)C(=O)c1ccc(N2CCCCCC2)c([N+](=O)[O-])c1 | 1 | -4 | -7 | -6
O=C(CSc1cn(Cc2ccccc2)c2ccccc12)Nc1nccs1 | 5 | 16* | -4 | 0
COc1ccc2oc(=O)c(-c3nc4ccccc4o3)cc2c1 | 1 | 0 | 8 | 5
Cc1ccc(S(=O)(=O)N(C)C[C@@H]2Oc3ccc(NC(=O)Cn4cnnn4)cc3C(=O)N([C@@H](C)CO)C[C@H]2C)cc1 | . | . | 0 | 4
Cc1cc([N+](=O)[O-])cc(C)c1OCC(=O)N/N=C/c1ccc(OC(=O)c2ccccc2Br)cc1 | 1 | 16* | 6 | 5
Oc1c(CN2CCOCC2)cc(COCc2ccccc2)c2cccnc12 | 1 | 16* | -14 | -21
CSc1nc(NCc2ccco2)c2sc3nc(C(C)C)c4c(c3c2n1)CC(C)(C)OC4 | 3 | 4 | -7 | -17
COc1cc(C(=O)NNC(=O)c2nn(C)c(=O)c3ccccc23)cc(OC)c1OC | . | . | -2 | 11
O=c1cc(O)nc(SCc2ccccc2)n1-c1ccccc1 | -1 | 17*! | 7 | -7
CC(C)c1cc(C(=O)OCC(=O)N2CCN(C(=O)c3ccco3)CC2)c(O)c(C(C)C)c1 | 0 | -1 | -13 | 2
O=C(Nc1nnc(-c2cccnc2)o1)c1cccc(Cl)c1 | -2 | 8 | -2 | 9
COc1ccc2c(c1)c(=O)oc1cc(OCC(=O)N3CCCC(C)C3)ccc12 (stereo unspecified) | 2 | 16* | -8 | -10
COc1ccc(/C=C2\C(=O)NC(=S)N2C(=O)c2ccc(C)cc2)cc1 | 0 | 16* | -17 | -21
O=C(CN(C(=O)c1csnn1)c1cccc(C(F)(F)F)c1)NCc1ccc(F)cc1 | 1 | 3 | 4 | -19
